According to ChEMBL document CHEMBL5705892, “MK-2206, an allosteric Akt inhibitor, enhances antitumor efficacy by standard chemotherapeutic agents or molecular targeted drugs in vitro and in vivo” (Mol Cancer Ther, 2010):
pIC50: −log10 of the molar value. Active and inactive are the calls of the source. The rule behind the calls is not given here.

Columns and labels:
[1] = test system: BT-474; assay: Synergistic antiproliferative activity against human BT-474 cells assessed as combination index at ED90 preincubated for 24 hrs followed by compound washout and subsequent docetaxel addition and measured after 72 hrs by celltiter-glo assay; format: functional
Summary of the method: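 Sequential schedule. Cells were seeded at 2 to 3 × 10³ per well in RPMI 1640 with 10% FBS and dosed 24 h after plating. They were exposed to the Akt inhibitor for 24 h, washed free of it, then given docetaxel for a further 72 h. Fixed concentration ratios spanned each agent's IC₅₀. ATP was read by CellTiter-Glo, and Chou–Talalay CI was calculated at ED50, ED75 and ED90.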

[2] = test system: A2780; assay: Cell cycle arrest in human A2780 cells assessed as increase in accumulation of cells at sub-G1 phase measured after 72 hrs in presence of 5-FU by propidium iodide staining based flow cytometry; format: functional
[3] = test system: Calu-6; assay: Synergistic antiproliferative activity against human Calu-6 cells assessed as combination index at ED50 measured after 72 hrs in presence of erlotinib by celltiter-glo assay; format: functional
Summary of the method: (§1)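 Cells grown in RPMI 1640 with 10% heat-inactivated FBS at 37°C, 5% CO₂. Seeded at 2 to 3 × 10³ per well; drugs added 24 h later. […] Viability read as cellular ATP by CellTiter-Glo. CI calculated by Chou–Talalay from median-effect plots at ED50, ED75 and ED90.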

[4] = test system: MDA-MB-453; assay: Synergistic antiproliferative activity against human MDA-MB-453 cells assessed as combination index at ED90 measured after 72 hrs in presence of docetaxel by celltiter-glo assay; format: functional; summary of the method: as §1
[5] = test system: HCC1954; assay: Synergistic antiproliferative activity against human HCC1954 cells assessed as combination index at ED50 measured after 72 hrs in presence of lapatinib by celltiter-glo assay; format: functional; summary of the method: as §1
[6] = test system: NCI-H460; assay: Synergistic antiproliferative activity against human NCI-H460 cells assessed as combination index at ED75 measured after 72 hrs in presence of carboplatin by celltiter-glo assay; format: functional
[7] = test system: ZR-75-1; assay: Synergistic antiproliferative activity against human ZR-75-1 cells assessed as combination index at ED50 measured after 72 hrs in presence of docetaxel by celltiter-glo assay; format: functional
[8] = test system: SK-BR-3; assay: Synergistic antiproliferative activity against human SK-BR-3 cells assessed as combination index at ED50 measured after 96 hrs in presence of lapatinib by celltiter-glo assay; format: functional
[9] = In vivo inhibition of ERK phosphorylation at T202/Y204 residues in human NCI-H292 cells xenografted mouse at 120 mg/kg, po administered as single dose measured after 12 hrs by Western blot analysis relative to control; format: functional
[10] = test system: A2780; assay: Synergistic antiproliferative activity against human A2780 cells assessed as combination index at ED50 measured after 72 hrs in presence of 5-FU by celltiter-glo assay; format: functional
Summary of the method: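 Cells were seeded at 2–3 × 10³ per well in RPMI 1640 with 10% FBS. At 24 h, MK-2206 and the partner drug were added simultaneously at constant concentration ratios spanning each agent's IC₅₀, for 72 h. Growth was read as cellular ATP by CellTiter-Glo. CI was taken from median-effect plots of each agent alone and in combination (Chou–Talalay), at ED₅₀, ED₇₅ and ED₉₀.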

[11] = test system: NCI-H460; assay: Synergistic antiproliferative activity against human NCI-H460 cells assessed as combination index at ED50 measured after 72 hrs in presence of gemcitabine by celltiter-glo assay; format: functional
[12] = test system: NCI-H1299; assay: Synergistic antiproliferative activity against human NCI-H1299 cells assessed as combination index at ED75 measured after 72 hrs in presence of erlotinib by celltiter-glo assay; format: functional
[13] = test system: MDA-MB-231; assay: Synergistic antiproliferative activity against human MDA-MB-231 cells assessed as combination index at ED75 measured after 72 hrs in presence of docetaxel by celltiter-glo assay; format: functional; summary of the method: as §1
[14] = test system: NCI-H460; assay: Synergistic antiproliferative activity against human NCI-H460 cells assessed as combination index at ED50 measured after 72 hrs in presence of doxorubicin by celltiter-glo assay; format: functional
[15] = test system: HCC1954; assay: Synergistic antiproliferative activity against lapatinib pretreated human HCC1954 cells assessed as combination index at ED90 measured after 72 hrs by celltiter-glo assay; format: functional
[16] = Toxicity in human HCC70 cells xenografted CB17/icr SCID mouse assessed as mortality at 120 mg/kg, po administered 3 times per week for 3 weeks starting 2 hrs post-lapatinib treatment and measured during compound dosing; format: organism-based; conditions: in vivo, 504 h
Summary of the method: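 HCC70 cells in 50% Matrigel/PBS injected s.c. into flank of female C.B-17/ICR-scid mice; dosing began after 3 wk, groups randomized at mean tumour 0.2 cm³ (n = 5). Lapatinib 100 mg/kg p.o. in distilled water, 5 d/wk for 3 wk; MK-2206 in 30% Captisol p.o. 3×/wk for 3 wk, given 2 h after lapatinib. Body weight and physical signs monitored throughout.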

[17] = test system: HCC1954; assay: Synergistic antiproliferative activity against human HCC1954 cells assessed as combination index at ED75 treated 24 hrs prior to lapatinib and measured after 72 hrs by celltiter-glo assay; format: functional; conditions: time 96 hrs
[18] = test system: NCI-H1703; assay: Induction of apoptosis in human NCI-H1703 cells assessed as fold induction of capsase-3/7 activity measured after 24 to 48 hrs in presence of gemcitabine by caspase-glo 3/7 assay; format: functional; conditions: time 24-48 hrs
[19] = test system: NCI-H358; assay: Antiproliferative activity against human NCI-H358 cells assessed as reduction in cell proliferation measured after 72 hrs by celltiter-glo assay; format: functional, cell-based; conditions: NCI-H358, 72 h
Summary of the method: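 Cells in RPMI 1640 with 10% heat-inactivated FBS at 37°C and 5% CO₂ were seeded at 2 to 3 × 10³ per well. […] Growth was read as cellular ATP by CellTiter-Glo.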

[20] = test system: NCI-H460; assay: Antitumor activity against human NCI-H460 cells xenografted in CD1 nude mouse assessed as reduction in tumor volume at 120 mg/kg, po administered 3 times per week for 2 weeks by caliper method; format: functional, organism-based
Summary of the method: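 NCI-H460 cells were injected s.c. in Matrigel/PBS into CD1-nude mice (female in the carboplatin study). Mice were randomized at 0.2 cm³, n = 5. Carboplatin was given at 50 mg/kg or gemcitabine at 100 mg/kg, i.v. in saline, on days 0 and 7. MK-2206 (30% Captisol) was given at 120 mg/kg po on days 0, 2, 4, 7, 9, 11. Tumors measured by caliper twice weekly.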

[21] = Toxicity in human NCI-H292 cells xenografted CD-1 mouse assessed as death at 120 mg/kg, po administered 3 times per week for 2 weeks starting 2 hrs post-erlotinib treatment and measured during compound dosing; format: organism-based; conditions: in vivo, 336 h
Summary of the method: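 NCI-H292 cells in 50% Matrigel/PBS injected s.c. into flank of female CD1-nude mice; dosing began after 2 wk at mean tumour 0.2 cm³, n = 5/group. […] Body weight and signs monitored; treatment ended day 16.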

[22] = test system: SK-OV-3; assay: Synergistic antiproliferative activity against human SK-OV-3 cells assessed as combination index at ED50 measured after 96 hrs in presence of lapatinib by celltiter-glo assay; format: functional
[23] = test system: BT-474; assay: Synergistic antiproliferative activity against human BT-474 cells assessed as combination index at ED50 measured after 72 hrs in presence of docetaxel by celltiter-glo assay; format: functional; summary of the method: as §1

SMILES: Cl.NC1(c2ccc(-c3nc4ccn5c(=O)[nH]nc5c4cc3-c3ccccc3)cc2)CCC1
- CI90 [1]: 1.6
- Activity [2]: Dose-Dependent Effect
- CI50 [3]: 0.49
- CI90 [4]: 0.3
- CI50 [5]: 0.18
- CI75 [6]: 0.3
- CI50 [7]: 0.1
- CI50 [8]: 0.18
- inhibition in vivo at 120 mg/kg [9]: 27.7%
- CI50 [10]: 0.68
- CI50 [11]: 0.33
- CI75 [12]: 0.31
- CI75 [13]: 0.7
- CI50 [14]: 0.27
- CI90 [15]: 0.18
- Activity [16]: Non-Toxic
- CI75 [17]: 0.18
- fold change (FC) [18]: 1.5
- pIC50 [19]: 4.87
- Activity [20]: Active
- Activity [21]: Non-Toxic
- CI50 [22]: 0.18
- CI50 [23]: 1
